Assay results collected from several papers.
Target: Serine/threonine-protein kinase DCLK1 (DCLK1, Homo sapiens, UniProt O15075)
One construct used (O15075 1-740): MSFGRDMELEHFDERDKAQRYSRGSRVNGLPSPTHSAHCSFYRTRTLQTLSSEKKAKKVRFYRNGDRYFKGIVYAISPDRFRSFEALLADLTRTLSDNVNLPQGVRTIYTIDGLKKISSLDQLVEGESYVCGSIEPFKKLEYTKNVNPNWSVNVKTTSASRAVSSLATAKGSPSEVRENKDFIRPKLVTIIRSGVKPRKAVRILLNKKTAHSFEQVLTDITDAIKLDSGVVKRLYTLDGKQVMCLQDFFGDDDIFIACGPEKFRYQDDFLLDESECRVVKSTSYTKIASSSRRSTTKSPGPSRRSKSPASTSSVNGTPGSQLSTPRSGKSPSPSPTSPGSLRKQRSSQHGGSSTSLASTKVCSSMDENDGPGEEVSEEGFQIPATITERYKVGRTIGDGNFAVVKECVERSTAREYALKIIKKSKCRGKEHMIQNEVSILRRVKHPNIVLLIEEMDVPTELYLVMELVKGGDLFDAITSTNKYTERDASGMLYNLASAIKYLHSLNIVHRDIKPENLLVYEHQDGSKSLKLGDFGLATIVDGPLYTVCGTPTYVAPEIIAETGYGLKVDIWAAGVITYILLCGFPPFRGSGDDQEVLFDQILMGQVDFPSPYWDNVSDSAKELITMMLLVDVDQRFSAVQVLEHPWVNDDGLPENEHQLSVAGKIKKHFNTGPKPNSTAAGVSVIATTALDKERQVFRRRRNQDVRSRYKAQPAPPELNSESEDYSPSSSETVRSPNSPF

| assay | conditions | remaining binding [%] | Compound |
| --- | --- | --- | --- |
| binding, competition with immobilised ligand | 1 µM | 69 | O=C(c1ccc(Nc2ncc(Cl)c(-c3ccc(Cl)s3)n2)cc1)N1CCC(N2CCCC2)CC1 |
| cell-free assay, competition with immobilised ligand | 1 µM | 79 | CC1=C(C#N)C(c2ccc3c(c2)c(NC(=O)c2ccccc2C)nn3C)C(C#N)=C(C)N1 |
| binding, competition with immobilised ligand | 1 µM | 82 | c1cnn2ncc(-c3ccnc(N4CCC45COC5)n3)c2c1 |
| cell-free assay, competition with immobilised ligand | 0.3 µM | 32 | Cc1cc(-c2cc(C(F)(F)F)ccc2O[C@H]2C[C@@]2(CNS(=O)(=O)c2ccc([N+](=O)[O-])cc2)c2ccc(F)cc2F)[nH]n1 |
| binding, competition with immobilised ligand | 1 µM | 87 | CC1CCCN1c1nccc(-c2cnn3ncccc23)n1 (stereo not shown) |
| cell-free assay, competition with immobilised ligand | 1 µM | 85 | CN1CCN(c2cnc3c(C4CCN(C(=O)c5ccc(OC(F)(F)F)cc5N)CC4)ncnc3c2)CC1 |
| binding, competition with immobilised ligand | 1 µM | 85 | C[C@H]1CCN(c2nccc(-c3cnn4ncccc34)n2)C1 |
| binding, competition with immobilised ligand | 50 nM | 84 | C[C@@H]1CN(c2ccc3ncc(-c4ccc5[nH]nc(C6CC6)c5c4)n3n2)C[C@H](C)O1 |
| cell-free assay, competition with immobilised ligand | 1 µM | 100 | COc1ccc2cc(OCC3(C(=O)O)CN(C(=O)c4ccc(F)cc4)C3)ccc2c1 |
| binding, competition with immobilised ligand | 1 µM | 85 | CNC(=O)[C@@H]1CC[C@@H](n2c(-c3ccc4cnccc4c3)nc3ccc(C(=O)NCc4cccc(C(N)=O)c4)cc32)C1 |
| cell-free assay, competition with immobilised ligand | 1 µM | 85 | Cc1c(NC(=O)c2cc(C(N)=O)nc3cc(F)ccc23)c(C(F)(F)F)nn1Cc1ccc(C#N)cc1 |
| binding, competition with immobilised ligand | 1 µM | 61 | CN(C)c1ncc(F)c(-c2cnn3ncccc23)n1 |
| binding, competition with immobilised ligand | 10 µM | 4.2 | COc1cc(C(=O)N2CCC(N3CCN(C)CC3)CC2)ccc1Nc1ncc2c(n1)N(C)c1ccccc1C(=O)N2C |
| binding, competition with immobilised ligand | 1 µM | 86 | O=C(c1ccc(Nc2nccc(-c3cc4ccccc4s3)n2)cc1)N1CCC(N2CCCC2)CC1 |
| cell-free assay, competition with immobilised ligand | 1 µM | 90 | Cc1nccc(COC(=O)N2C[C@@H]3[C@@H](CNC(=O)c4ccc5[nH]nnc5c4)[C@@H]3C2)n1 |
| binding, competition with immobilised ligand | 1 µM | 100 | O=C(c1ccc(Nc2ncc(Cl)c(-c3cc4ccccc4s3)n2)cc1)N1CCC(N2CCCC2)CC1 |
| binding, competition with immobilised ligand | 10 µM | 100 | N#Cc1ccccc1CSc1nnc2c(n1)[nH]c1ccccc12 |
| binding, competition with immobilised ligand | 1 µM | 82 | F[C@@H]1CCN(c2nccc(-c3cnn4ncccc34)n2)C1 |
| cell-free assay, competition with immobilised ligand | 1 µM | 87 | CNCc1ccccc1-c1csc([C@H](C)Nc2nc(C)nc3cc(OC)c(OC)cc23)c1 |
| binding, competition with immobilised ligand | 1 µM | 75 | O=C(NCC1CCOCC1)c1n[nH]cc1NC(=O)c1c(F)cccc1F |
| cell-free assay, competition with immobilised ligand | 1 µM | 75 | Cc1noc([C@H]2C[C@@H](c3ccc(C(F)(F)F)cc3)CN(C(=O)N3CCS(=O)(=O)C3)C2)n1 |
| binding | 1 µM | 85 | CN(c1nccc(-c2cnn3ncccc23)n1)C1CC1 |
| cell-free assay, competition with immobilised ligand | 1 µM | 100 | CC(=O)Nc1c(C(C)=O)c(=O)n(C)c2nc(-c3ccc(Cl)cc3Cl)c(-c3ccc(Cl)cc3)cc12 |
| binding, competition with immobilised ligand | 1 µM | 83 | N[C@H]1CCN(c2nccc(-c3cnn4ncccc34)n2)C1 |
| cell-free assay, competition with immobilised ligand | 5 µM | 69 | FC(F)(F)Oc1cccc(-c2cnc3ccc(-c4ccncc4)nn23)c1 |
